Laboratory results published in ChEMBL document CHEMBL3351585, “Design, synthesis and biological evaluation of novel peptides with anti-cancer and drug resistance-reversing activities” (Eur J Med Chem, 2015).
Active and inactive are the calls of the source. The rule behind the calls is not given here.

Tests used:
[1] = Cytotoxicity against human GES-1 cells after 48 hrs by MTT assay; type: cell-based; settings: GES1, 48 h
Procedure, shortened: (§1)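 Cells grown in RPMI1640 with 10% heat-inactivated FBS and 1% penicillin-streptomycin at 37 °C, 5% CO2. Log-phase cells were seeded at 5 × 10^3/well 24 h before treatment, exposed to a range of peptide concentrations for 48 h, then given MTT for 4 h. Formazan was dissolved in DMSO and A490 read. Survival was computed relative to untreated wells, and IC50 taken from the survival curve.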

[2] = Toxicity in rabbit erythrocytes assessed as induction of hemolysis at 160 uM incubated for 1 hr by microplate reader assay; type: cell-based, Oryctolagus cuniculus; settings: erythrocyte
Procedure, shortened: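 Rabbit red blood cells in PBS were mixed 1:1 by volume with peptide solution and incubated 1 h at 37 °C, then spun at 1000 g for 5 min. Hemoglobin in the supernatant was read at 540 nm. PBS defined 0% hemolysis and 0.1% Triton X-100 defined 100%.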

[3] = tested on: MCF7; test: Anticancer activity against human MCF7 cells after 48 hrs by MTT assay; type: functional, cell-based; settings: MCF7, 48 h; procedure, shortened: as §1
[4] = tested on: K562; test: Anticancer activity against human K562 cells after 48 hrs by MTT assay; type: functional, cell-based; settings: K562, 48 h; procedure, shortened: as §1
[5] = Retention time of the compound by UPLC method; type: physicochemical
[6] = tested on: MCF7; test: Induction of cytochrome c release in cytoplasm of human MCF7 cells incubated for 2 hrs by ELISA method (reference value: 44.1 +/- 2.7 ng); type: functional
[7] = tested on: MCF7; test: Induction of cytochrome c release in mitochondria of human MCF7 cells incubated for 2 hrs by ELISA method (reference value: 347.8 +/- 14.5 ng); type: functional
[8] = tested on: MCF7; test: Induction of cytochrome c release in human MCF7 cells incubated for 2 hrs by ELISA method (reference value: 364.2 +/- 20.5 ng); type: functional
[9] = tested on: MCF7; test: Induction of cytochrome c release in extracellular region of human MCF7 cells incubated for 2 hrs by ELISA method (reference value: 15.7 +/- 0.77 ng); type: functional
[10] = tested on: MCF7; test: Induction of cytochrome c release in extracellular region of human MCF7 cells at 20 uM incubated for 2 hrs by ELISA method (reference value: 15.7 +/- 0.77 ng); type: functional
[11] = tested on: MCF7; test: Induction of cytochrome c release in cytoplasm of human MCF7 cells at 20 uM incubated for 2 hrs by ELISA method (reference value: 44.1 +/- 2.7 ng); type: functional
[12] = tested on: MCF7; test: Induction of cell membrane morphology changes in human MCF7 cells at 20 uM incubated for 30 mins by scanning electron microscopy; type: functional, cell-based
Procedure, shortened: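 MCF-7 cells were grown 24 h on coverslips at 1 × 10^5/well and exposed to peptide for 30 min. Cells were gently PBS-washed, fixed in 2.5% glutaraldehyde, and examined by scanning electron microscopy.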

[13] = Increase in adriamycin uptake in human MCF7/ADR cells at 5 uM after 2.5 hrs by fluorescence microscopy; type: ADME, cell-based; settings: nci/adr-res
Procedure, shortened: (§2)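 2 × 10^5 MCF-7/ADM or K562/ADM cells were co-incubated 2.5 h with ADM plus peptide, or with verapamil as comparator. Cells were washed with cold PBS and ADM fluorescence was imaged by fluorescence microscopy.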

[14] = Increase in adriamycin uptake in human K562/ADR cells at 5 uM after 2.5 hrs by fluorescence microscopy; type: ADME, cell-based; procedure, shortened: as §2
[15] = Drug uptake in cytosol of human MCF7 cells at 20 uM incubated for 5 mins or 30 mins by fluorescein isothiocyanate labeling based fluorescence microscopy; type: ADME, cell-based
Procedure, shortened: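 MCF-7 cells were plated at 1 × 10^5/well and grown 24 h, then exposed to FITC-labeled peptides for 5 min or 30 min. Cells were washed three times with cold PBS, and intracellular fluorescence was imaged by fluorescence microscopy.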

[16] = tested on: MCF7; test: Induction of cell membrane alteration in human MCF7 cells at 20 uM incubated for 30 mins by acridine orange/ethidium bromide double staining method; type: functional, cell-based
Procedure, shortened: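 MCF-7 cells were plated at 1 × 10^5/well and grown 24 h, then given peptide for 30 min. Cells were washed twice with PBS and stained 10 min in the dark with cold PBS containing acridine orange and ethidium bromide. Excess dye was washed off, then cells were imaged by fluorescence microscopy. Red EB staining marks membrane-compromised cells.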

[17] = tested on: MCF7; test: Induction of cytochrome c release in human MCF7 cells at 5 to 20 uM incubated for 2 hrs by ELISA method
[18] = tested on: NCI/ADR-RES; test: Potentiation of adriamycin-induced cytotoxicity against human MCF7/ADR cells at 5 uM after 48 hrs by MTT assay; type: functional, cell-based
Procedure, shortened: (§3)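 ADM-resistant MCF-7/ADM or K562/ADM cells, grown in RPMI1640 with 10% FBS at 37 °C and 5% CO2, were seeded at 1 × 10^4 per well and held 24 h. Fixed peptide was added, followed by graded ADM concentrations, for 48 h. MTT was then given for 4 h at 37 °C, formazan dissolved in DMSO and absorbance read at 570 nm. Verapamil served as positive control.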

[19] = tested on: MCF7; test: Antimigratory activity in human MCF7 cells assessed as inhibition of cell migration at 5 uM incubated for 48 hrs by transwell migration assay; type: functional, cell-based
Procedure, shortened: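 Transwell chambers with a porous membrane separating upper and lower compartments. 4 × 10^4 MCF-7 cells were placed in the upper chamber in peptide-containing medium and incubated 48 h. Cells that reached the lower membrane surface were counted.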

[20] = Anticancer activity against human K562/ADR cells after 48 hrs by MTT assay; type: functional, cell-based; procedure, shortened: as §1
[21] = tested on: MCF7; test: Induction of mitochondrial membrane potential depolarization in human MCF7 cells at 20 uM incubated for 2 hrs by JC1 staining; type: functional, cell-based
Procedure, shortened: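 MCF-7 cells were plated at 1 × 10^5/well, grown 24 h, and treated with peptide for 2 h. Mitochondrial membrane potential was assessed with a JC-1 kit by imaging red and green fluorescence.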

[22] = tested on: MCF7; test: Antimigratory activity in human MCF7 cells assessed as inhibition of cell migration at 5 uM incubated for 48 hrs by wound healing assay; type: functional, cell-based
Procedure, shortened: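 MCF-7 cells were seeded at 2 × 10^5/well and grown 24 h to 90% confluence. A cell-free gap was scratched, and cells migrated in serum-free medium with peptide for 48 h. Wound closure was photographed at 0 h and 48 h.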

[23] = Increase in adriamycin uptake in human K562/ADR cells at 5 uM after 2.5 hrs by fluorescence spectrophotometry; type: ADME, cell-based
Procedure, shortened: (§4)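 2 × 10^5 MCF-7/ADM or K562/ADM cells were co-incubated 2.5 h with ADM plus peptide, or with verapamil as comparator. After washing in cold PBS, cells were lysed in 0.75 M HCl/0.2% Triton X-100 in isopropanol. Lysate ADM fluorescence was measured by spectrofluorometry at ex 460/em 610 nm.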

[24] = Anticancer activity against human MCF7/ADR cells after 48 hrs by MTT assay; type: functional, cell-based; settings: NCI/ADR-RES; procedure, shortened: as §1
[25] = Increase in adriamycin uptake in human MCF7/ADR cells at 5 uM after 2.5 hrs by fluorescence spectrophotometry; type: ADME, cell-based; settings: nci/adr-res; procedure, shortened: as §4
[26] = tested on: MCF7; test: Induction of cytochrome c release in mitochondria of human MCF7 cells at 20 uM incubated for 2 hrs by ELISA method (reference value: 347.8 +/- 14.5 ng); type: functional
[27] = tested on: K562/Adr; test: Potentiation of adriamycin-induced cytotoxicity against human K562/ADR cells at 5 uM after 48 hrs by MTT assay; type: functional, cell-based; procedure, shortened: as §3
[28] = tested on: MCF7; test: Induction of cytochrome c release in human MCF7 cells at 20 uM incubated for 2 hrs by ELISA method (reference value: 364.2 +/- 20.5 ng); type: functional

| Molecule | IC50 [1] [µM] | Activity [2] | IC50 [3] [µM] | IC50 [4] [µM] | Retention_time [5] [min] | other results |
| --- | --- | --- | --- | --- | --- | --- |
| H-VKRFKKFFRKLKKHV-NH2 | 105 | Non-toxic | 5 | 10.5 | 3.28 | – |
| O=c1[nH]cc(F)c(=O)[nH]1 [FLUOROURACIL] | 30.9 | – | 26.9 | 31.6 | – | Activity [6]: 49.6 ng; Activity [7]: 319.2 ng; Activity [8]: 357 ng; Activity [9]: 15.7 ng |
| H-VKRFKKFFRKLKKFV-NH2 | 52.5 | Non-toxic | 1.3 | 3.7 | 3.74 | – |
| H-VKRFKKFFRKLKKSV-NH2 | 102 | Non-toxic | 21.9 | 26.9 | 3.38 | Activity [10]: 14.7 ng; Activity [11]: 60.3 ng; Activity [12]: Active; Activity [13]: Active; Activity [14]: Active; Drug uptake [15]: Active; Activity [16]: Active; Activity [17]: Dose-dependent effect; Activity [18]: Active; inhibition [19]: Active; IC50 [20]: 31.6 µM; Activity [21]: Active; inhibition [22]: Active; Activity [23]: Active; IC50 [24]: 24.1 µM; Activity [25]: Active; Activity [26]: 301.4 ng; Activity [27]: Active; Activity [28]: 353.4 ng |
| H-VKRFKKFFRKLKKAV-NH2 | 87.1 | Non-toxic | 8.9 | 8.6 | 3.48 | – |
| H-VKRFKKFFRKLKKEV-NH2 | 104 | Non-toxic | 38.9 | 36.6 | 3.41 | – |
| H-VKRFKKFFRKLKKRV-NH2 | 93.3 | Non-toxic | 5.5 | 8.7 | 3.13 | – |
